This is an account of results in BindingDB's records for doi:10.1016/j.bmc.2013.04.054 (Northwestern University, 2013).

This assay concerns the target Voltage-dependent L-type calcium channel subunit alpha-1C (Oryctolagus cuniculus, UniProt P15381). Description: Antagonist activity at rabbit voltage-dependent L-type calcium channel Cav1.2alpha-1C expressed in HEK293 cells by FLIPR assay. The gist of the method:
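HEK293 lines stably expressing rat CaV1.3α1D or rabbit CaV1.2α1C, with rat CaVβ3 and rat CaVα2δ-1 cDNAs used in construction. Calcium influx was read by Fluo-8 fluorescence on a FLIPR Tetra. […] The selectivity ratio is CaV1.3 IC50 over CaV1.2 IC50.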

Voltage-dependent L-type calcium channel subunit alpha-1C, sequence (P15381 whole entry): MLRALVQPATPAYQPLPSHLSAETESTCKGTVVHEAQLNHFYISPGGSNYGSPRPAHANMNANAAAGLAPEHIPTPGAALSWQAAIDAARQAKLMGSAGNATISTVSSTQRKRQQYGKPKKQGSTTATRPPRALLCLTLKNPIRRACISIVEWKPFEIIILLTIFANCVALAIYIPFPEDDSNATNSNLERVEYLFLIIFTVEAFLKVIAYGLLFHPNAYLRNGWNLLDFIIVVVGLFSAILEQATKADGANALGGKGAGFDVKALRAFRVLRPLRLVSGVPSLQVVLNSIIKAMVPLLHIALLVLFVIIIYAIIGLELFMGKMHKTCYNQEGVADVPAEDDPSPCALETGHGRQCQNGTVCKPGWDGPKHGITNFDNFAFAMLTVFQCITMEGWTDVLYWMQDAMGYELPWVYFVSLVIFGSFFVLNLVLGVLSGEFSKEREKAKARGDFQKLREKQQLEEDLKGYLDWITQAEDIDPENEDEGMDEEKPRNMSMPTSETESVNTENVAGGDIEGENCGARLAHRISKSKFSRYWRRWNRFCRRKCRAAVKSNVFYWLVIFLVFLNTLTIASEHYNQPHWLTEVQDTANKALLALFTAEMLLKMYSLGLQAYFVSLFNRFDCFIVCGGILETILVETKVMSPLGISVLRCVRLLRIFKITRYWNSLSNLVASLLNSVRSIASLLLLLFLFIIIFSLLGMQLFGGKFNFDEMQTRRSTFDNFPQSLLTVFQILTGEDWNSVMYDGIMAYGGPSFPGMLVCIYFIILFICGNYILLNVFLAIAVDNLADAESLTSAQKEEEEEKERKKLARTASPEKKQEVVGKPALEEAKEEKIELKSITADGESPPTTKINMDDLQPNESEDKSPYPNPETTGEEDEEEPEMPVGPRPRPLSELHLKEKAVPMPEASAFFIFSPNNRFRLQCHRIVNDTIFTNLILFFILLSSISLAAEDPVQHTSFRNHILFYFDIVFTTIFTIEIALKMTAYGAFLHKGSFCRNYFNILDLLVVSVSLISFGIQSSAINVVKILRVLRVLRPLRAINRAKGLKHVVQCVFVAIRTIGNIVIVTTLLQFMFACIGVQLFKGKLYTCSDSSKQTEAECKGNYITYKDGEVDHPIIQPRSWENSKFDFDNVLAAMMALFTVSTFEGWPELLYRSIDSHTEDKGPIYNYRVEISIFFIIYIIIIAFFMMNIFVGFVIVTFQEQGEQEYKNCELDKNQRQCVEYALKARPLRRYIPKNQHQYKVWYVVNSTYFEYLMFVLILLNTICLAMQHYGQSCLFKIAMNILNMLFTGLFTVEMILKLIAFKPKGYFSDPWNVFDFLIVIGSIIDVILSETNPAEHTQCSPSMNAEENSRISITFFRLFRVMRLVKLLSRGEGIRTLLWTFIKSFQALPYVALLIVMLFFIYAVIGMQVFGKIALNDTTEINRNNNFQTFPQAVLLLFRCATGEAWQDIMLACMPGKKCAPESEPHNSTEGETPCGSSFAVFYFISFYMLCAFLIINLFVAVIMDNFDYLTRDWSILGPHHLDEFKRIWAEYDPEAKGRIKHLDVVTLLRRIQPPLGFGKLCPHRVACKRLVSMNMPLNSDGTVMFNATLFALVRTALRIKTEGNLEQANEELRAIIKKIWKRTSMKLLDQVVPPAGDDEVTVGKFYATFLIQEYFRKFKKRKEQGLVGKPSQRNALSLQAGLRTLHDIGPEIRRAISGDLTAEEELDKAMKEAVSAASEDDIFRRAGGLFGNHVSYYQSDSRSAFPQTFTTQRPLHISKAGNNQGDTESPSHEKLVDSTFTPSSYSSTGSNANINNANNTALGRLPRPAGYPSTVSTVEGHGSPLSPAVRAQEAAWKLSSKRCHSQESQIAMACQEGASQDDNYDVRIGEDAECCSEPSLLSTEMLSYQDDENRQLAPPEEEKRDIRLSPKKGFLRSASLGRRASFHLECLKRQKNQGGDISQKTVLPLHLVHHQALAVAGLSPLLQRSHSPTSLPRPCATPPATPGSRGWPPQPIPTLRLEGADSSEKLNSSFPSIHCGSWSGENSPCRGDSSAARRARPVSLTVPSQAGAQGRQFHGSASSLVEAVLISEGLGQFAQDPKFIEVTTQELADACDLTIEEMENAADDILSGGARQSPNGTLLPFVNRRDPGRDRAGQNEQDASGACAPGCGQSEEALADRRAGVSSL

Take `COC(=O)N1C(=O)N=C(C)C(C(=O)OC(C)C)[C@@H]1c1cccc([N+](=O)[O-])c1` (some centres not stated): the IC50 (in general, the concentration that gives 50% inhibition) was found to be 2.48 µM.

In the case of `COC(=O)C1C(C)=NC(=O)N(C(=O)OC(C)C)C1c1cccc([N+](=O)[O-])c1` (configuration not stated), the IC50 is 2.48 µM.
